Source: PubChem BioAssay
E-selectin induc = E-selectin induction in HUVECs, primary screen, imaging, HUVEC, immunofluorescence imaging, single point; P16581; normalized: neutral wells 0, TNF-alpha wells 100; activation, % at 7.58 µM; 260,000 tested, 0.37% active; AID 686992, 2013;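 active = mean E-selectin-positive cell signal at least 10% of the positive control, reached in at least 60% of replicates, without over 20% cell loss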
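Read-out basis: % PE-positive cells; Test system: HUVEC primary endothelial cells; Technique: immunofluorescence imaging; Dosing: single-point compound dose.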
FN deposition inh = inhibitors of fibronectin matrix deposition, primary screen, AH1F cells, Alexa488-fibronectin fluorescence, plate reader | AH1F fibroblasts, overnight | inhibition, % at 12.6 µM | 350,000 tested, 0.086% active | AID 743247, 2014;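 active = mean inhibition across replicates of 30% or more, regardless of how many single replicates reach that level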
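Material: AH1F fibroblasts assembling fluorescent fibronectin matrix; amount: 10000 AH1F cells/well; medium: DMEM, 2% serum; reagent: Alexa488-fibronectin, 24 nM final in well; dosing: single compound dose, delivered by pin transfer; incubation: 1 h adhesion, overnight exposure; detection: fluorescence after three HBSS washes, excitation 485 nm, emission 525 nm; measure: fibronectin deposition inhibition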
SIRT5 block = SIRT5 desuccinylase inhibitors, primary screen, biochemical, fluorescence imaging, single point, set 5; 330,000 tested, 1.1% active; NAD-dependent protein deacylase sirtuin-5, mitochondrial (Homo sapiens), Q9NXA8; Purified SirT5, succinyl-peptide AMC, trypsin-coupled fluorescence; inhibition, % at 15 µM; in the data active = inhibition above about 15%
Target sequence (Q9NXA8 whole entry, looked up): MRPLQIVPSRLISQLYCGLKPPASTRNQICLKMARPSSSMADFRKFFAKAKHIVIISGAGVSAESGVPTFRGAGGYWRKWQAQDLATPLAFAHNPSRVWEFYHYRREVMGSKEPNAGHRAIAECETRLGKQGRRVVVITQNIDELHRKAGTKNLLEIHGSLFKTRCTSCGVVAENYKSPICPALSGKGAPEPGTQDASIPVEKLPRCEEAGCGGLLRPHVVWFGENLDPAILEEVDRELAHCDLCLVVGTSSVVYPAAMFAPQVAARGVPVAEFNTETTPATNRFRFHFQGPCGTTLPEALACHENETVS
FGF22 binding = binders of human FGF22 protein, primary screen, FGF22 synaptogenesis inhibitor project, biophysical, thermal shift, single point. activity (Tm shift, normalised), % at 9.99 µM. Fibroblast growth factor 22 (Homo sapiens), Q9HCT0. AID 651658, 2012. recombinant FGF22 thermal shift, SYPRO orange fluorescence; percent of sucrose octasulfate shift, DMSO zero. 340,000 tested, 1.5% active;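 active = mean Tm shift, scaled 0 neutral to 100 positive control, at about 1.3% or above, every replicate too, limit read from the data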
Target sequence (Q9HCT0 whole entry, looked up): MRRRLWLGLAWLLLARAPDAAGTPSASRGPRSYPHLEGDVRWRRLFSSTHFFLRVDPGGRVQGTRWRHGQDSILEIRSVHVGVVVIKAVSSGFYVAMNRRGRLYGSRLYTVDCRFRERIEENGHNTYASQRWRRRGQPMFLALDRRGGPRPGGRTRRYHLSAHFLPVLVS
Statin myotox sup = suppressors of statin myotoxicity in C2C12 myotubes, primary screen, cell-based, single point, plate reader; C2C12 myotubes + simvastatin, ATP luminescence, 48 h; scaled: DMSO 0, geranylgeraniol control 100; rescue of ATP level, % at 7.49 µM; 330,000 tested, 0.78% active; AID 602340, 2012;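 active = mean ATP rescue above about 67%, or every replicate alone reaching that limit, limit read from the data, passing the limit was not always enough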;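 note: myotubes were challenged with 10 µM simvastatin during compound exposure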
rRNA inh HTS = reduced GFP signal of wild-type E. coli, primary screen, bacterial rRNA inhibitor project, GFP/RFP fluorescence, OD600, single point; AID 720706, 2013; 350,000 tested, 1.6% active; GFP signal change (wild-type ribosome), % (concentration not given with the values); E. coli WT GFP vs humanized-ribosome RFP mutants, 24 h; hits give low values; DMSO median 0, no signal -100;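 active = significant combined selectivity score with lowered wild-type GFP, culture density cut under 30%, mutant RFP and density less affected; inactive = any of these conditions unmet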
Hits are given with their value; - = inactive; . = no result given. Shown are actives, neighbours in structure and some others; about 4% of the full set was active somewhere.

SMILES | E-selectin induc | FN deposition inh | SIRT5 block | FGF22 binding | Statin myotox sup | rRNA inh HTS
O=C1CC(c2cccs2)c2cc3c(cc2N1)OCO3 (centres undefined) | - | - | . | . | 116.1 | .
CCc1c(O)nc(SCC(=O)Nc2nc3ccccc3s2)n(-c2ccccc2)c1=O | - | - | - | - | - | -
CCn1ncc(-c2cc(C(=O)O)no2)c1C | . | - | - | 43.3 | . | -
C[C@H]1CCCCO[C@@H](CN(C)Cc2ccc(C(F)(F)F)cc2)[C@@H](C)CN([C@@H](C)CO)C(=O)c2cc(NS(=O)(=O)c3ccccc3)ccc2O1 | - | - | - | . | . | -
O=C(Nc1ccccc1)N1C[C@@H]2N[C@H](C1)C2c1ccc(-c2ccccc2)cc1 (some centres undefined) | - | - | - | . | . | -
COC(=O)c1c(CC[C@@H](CO)NC(=O)N[C@H](Cn2cc(-c3cncn3C)nn2)C(C)C)oc(C(C)=O)c1C(=O)OC | . | . | - | 1.6 | . | .
CCOC(=O)c1ccc(NC(=O)c2cc3c(s2)CCC3)cc1 | - | - | - | 44.6 | . | -
Cc1sc2nc(CN3CCCC3)nc(N3CCN(C(=O)c4ccco4)CC3)c2c1C | . | - | - | 43.8 | . | -
C[C@H](CO)N1C[C@H](C)[C@H](CN(C)C(=O)Nc2ccc3c(c2)OCO3)Oc2ncc(-c3cncnc3)cc2C1=O | - | . | - | - | - | -
COc1cccc(S(=O)(=O)Nc2ccc3c(c2)OC[C@@H](C)N(C(=O)Cc2cccnc2)C[C@H](C)[C@H](OC)CN(C)C3=O)c1 | - | - | . | . | - | -
COc1cc(/C=C2\SC(=Nc3ccc(Cl)c(C(=O)O)c3)NC2=O)c(Br)c(Br)c1O | . | - | 26 | - | - | -
O=C1C2C3C=CC(C3)C2C(=O)N1c1ccncc1 (centres undefined) | . | . | . | . | - | .
COc1cc2c(cc1OC)C(c1cccc(Cl)c1)CC(=O)N2 (centres undefined) | - | - | - | - | - | -
Cc1coc2cc3oc(=O)c(Cc4ccccc4)c(C)c3cc12 | - | - | - | - | . | -22
COc1cc(OC)cc(C(=O)OCC(=O)NCc2ccc3c(c2)OCO3)c1 | . | - | - | 44 | . | -
C/C(=N\NC(=O)c1ccc(Br)cc1)c1cccc(NC(=O)c2cccnc2)c1 | . | . | 20.4 | - | . | -
Cc1c(Cl)cnc(NC(=O)COC(=O)CCC(=O)c2cccs2)c1Cl | - | - | - | 43 | . | -
O=C(NCc1ccccn1)C(=O)Nc1ccccc1 | - | - | - | - | . | -
Cc1ccnc2c(N3C(=O)C4C5C=CC(C5)C4C3=O)cccc12 (centres undefined) | . | . | . | . | 121 | .
CCCn1nc(C(=O)Nc2nc3ccccc3[nH]2)c2ccccc2c1=O | - | - | - | 43.1 | - | -
O=C(C[C@@H]1CC[C@@H](NC(=O)CN2CCOCC2)[C@@H](CO)O1)NCc1cccc(F)c1 | - | - | - | - | - | -
CS(=O)(=O)N(CCc1ccccc1)CC(=O)N1CCc2ccccc2C1 | . | - | . | . | 110.6 | .
COC(=O)[C@H]1[C@H](CO)[C@H]2Cn3c(ccc(-c4ccc(F)cc4)c3=O)[C@H]2N1S(C)(=O)=O | - | . | - | - | - | -
CCOC(=O)CNc1ccc(C(=O)OCC)cc1[N+](=O)[O-] | . | - | . | . | . | .
CC1(C)CC(NC(=O)COc2ccccc2Cl)CC(C)(C)N1 | - | - | - | 44 | - | -
SMILES | E-selectin induc | FN deposition inh | SIRT5 block | FGF22 binding | Statin myotox sup | rRNA inh HTS
CCCN1[C@H](C(=O)NCc2ccccn2)[C@@H](CO)[C@@H]2Cn3c(ccc(C4=CCCC4)c3=O)[C@@H]21 | - | . | - | - | - | -
O=S(=O)(N[C@H]1CC[C@@H](CCn2cc(-c3ccccc3F)nn2)O[C@@H]1CO)c1ccc(F)cc1 | - | . | - | . | . | -
O=C(NCc1ccccn1)C1CCN(S(=O)(=O)c2ccccc2C(F)(F)F)CC1 | . | - | - | - | - | -
C=CCN1C(=O)[C@@]2(O[C@@H](CCn3cc([C@H](O)c4ccccc4)nn3)[C@H]([Si](C)(C)c3ccc(OC)cc3)[C@H]2C)c2ccccc21 | . | . | - | - | . | .
CO[C@@H]1CN(C)C(=O)c2cc(NC(=O)C3CC3)ccc2OC[C@@H](C)N(Cc2ccncc2)C[C@@H]1C | - | - | - | - | - | -
COc1ccc(CN2C(=O)CCC2(C)C(=O)NCc2cccnc2)c(OC)c1 (centres undefined) | . | . | . | . | 92 | .
Cc1cc(Cl)c(S(=O)(=O)Nc2ccc3c(c2)OCO3)cc1OCC(=O)NC1CCCCC1 | . | . | . | . | - | .
CCNC(=O)C[C@H]1CC[C@@H](NS(=O)(=O)c2ccc(C)cc2)[C@H](CO)O1 | - | . | - | - | - | -
C[C@@H]1CN([C@H](C)CO)C(=O)c2cc(NC(=O)Cc3cn(C)c4ccccc34)ccc2O[C@H]1CN(C)S(=O)(=O)c1cccs1 | . | . | - | - | - | -
COc1ccccc1N1CCN(C(C)C(=O)N2CC(C)OC(C)C2)CC1 (centres undefined) | . | . | 19.8 | - | - | -
CC(C)CNC(=O)COC(=O)CCC(=O)c1cccs1 | - | - | - | 43 | . | -
C[C@H](CO)N1C[C@H](C)[C@H](CN(C)S(=O)(=O)c2ccc(Cl)cc2)Oc2ccc(NS(=O)(=O)c3ccc(F)cc3)cc2CC1=O | 92 | . | . | - | - | -
CN(C)c1cccc(C(=O)OCC(=O)N2CCc3ccccc3C2)c1 | . | . | . | - | . | -30.1
CN(C1CCCCC1)S(=O)(=O)c1ccccc1 | . | . | . | . | - | .
C[C@H](CO)N1C[C@H](C)[C@@H](CN(C)S(=O)(=O)c2ccc(Cl)cc2)Oc2c(NC(=O)Nc3ccc(C(F)(F)F)cc3)cccc2C1=O | . | . | - | - | 102.5 | -
COc1ccccc1C1CC(=O)Oc2cc(C)c(Cl)c(C)c21 (centres undefined) | - | - | - | - | - | -
O=S(=O)(NN=C1CCCCCCC1)c1ccccc1 | . | - | . | - | - | -
Cc1ccc(S(=O)(=O)NCc2ccc3c(c2)cc(C)n3C)cc1 | 63.4 | - | - | - | - | -
CC1(c2cccc(Br)c2)NC(=O)NC1=O (centres undefined) | - | - | - | - | - | -
